Where “and” joins values, the source holds several entries; their conditions need not be identical. Equal values may be shown once.
Key:
[1] = target: T1, Serine/threonine-protein kinase 4 (Homo sapiens) (UniProt Q13043); experiment: Inhibition of recombinant STK4 (unknown origin) at 10 uM by DSF assay relative to staurosporine
T1 sequence (whole entry): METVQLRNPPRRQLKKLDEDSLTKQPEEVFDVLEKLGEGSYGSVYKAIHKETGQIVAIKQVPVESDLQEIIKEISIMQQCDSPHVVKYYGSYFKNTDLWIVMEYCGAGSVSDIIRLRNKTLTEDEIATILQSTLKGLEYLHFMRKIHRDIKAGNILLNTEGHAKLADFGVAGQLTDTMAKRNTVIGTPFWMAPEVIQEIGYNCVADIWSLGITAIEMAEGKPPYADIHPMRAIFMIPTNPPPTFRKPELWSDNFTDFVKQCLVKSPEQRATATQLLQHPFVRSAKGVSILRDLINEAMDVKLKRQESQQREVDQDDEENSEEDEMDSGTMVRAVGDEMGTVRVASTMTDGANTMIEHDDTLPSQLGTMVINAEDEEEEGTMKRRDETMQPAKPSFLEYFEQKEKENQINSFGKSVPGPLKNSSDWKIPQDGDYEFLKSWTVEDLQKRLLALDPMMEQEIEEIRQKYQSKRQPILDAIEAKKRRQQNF
Outline: (§1)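 Differential scanning fluorimetry on an in-house panel of 90 recombinant kinases. Stabilization is read as the shift in melting temperature (ΔTm) relative to ligand-free protein. Staurosporine served as the positive control, and binding was also compared against its ΔTm.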

[2] = target: T2, Bone morphogenetic protein receptor type-2 (Homo sapiens) (UniProt Q13873); experiment: Binding affinity to BMPR2 (unknown origin) assessed as change in enthalpy by ITC assay
T2 sequence (whole entry): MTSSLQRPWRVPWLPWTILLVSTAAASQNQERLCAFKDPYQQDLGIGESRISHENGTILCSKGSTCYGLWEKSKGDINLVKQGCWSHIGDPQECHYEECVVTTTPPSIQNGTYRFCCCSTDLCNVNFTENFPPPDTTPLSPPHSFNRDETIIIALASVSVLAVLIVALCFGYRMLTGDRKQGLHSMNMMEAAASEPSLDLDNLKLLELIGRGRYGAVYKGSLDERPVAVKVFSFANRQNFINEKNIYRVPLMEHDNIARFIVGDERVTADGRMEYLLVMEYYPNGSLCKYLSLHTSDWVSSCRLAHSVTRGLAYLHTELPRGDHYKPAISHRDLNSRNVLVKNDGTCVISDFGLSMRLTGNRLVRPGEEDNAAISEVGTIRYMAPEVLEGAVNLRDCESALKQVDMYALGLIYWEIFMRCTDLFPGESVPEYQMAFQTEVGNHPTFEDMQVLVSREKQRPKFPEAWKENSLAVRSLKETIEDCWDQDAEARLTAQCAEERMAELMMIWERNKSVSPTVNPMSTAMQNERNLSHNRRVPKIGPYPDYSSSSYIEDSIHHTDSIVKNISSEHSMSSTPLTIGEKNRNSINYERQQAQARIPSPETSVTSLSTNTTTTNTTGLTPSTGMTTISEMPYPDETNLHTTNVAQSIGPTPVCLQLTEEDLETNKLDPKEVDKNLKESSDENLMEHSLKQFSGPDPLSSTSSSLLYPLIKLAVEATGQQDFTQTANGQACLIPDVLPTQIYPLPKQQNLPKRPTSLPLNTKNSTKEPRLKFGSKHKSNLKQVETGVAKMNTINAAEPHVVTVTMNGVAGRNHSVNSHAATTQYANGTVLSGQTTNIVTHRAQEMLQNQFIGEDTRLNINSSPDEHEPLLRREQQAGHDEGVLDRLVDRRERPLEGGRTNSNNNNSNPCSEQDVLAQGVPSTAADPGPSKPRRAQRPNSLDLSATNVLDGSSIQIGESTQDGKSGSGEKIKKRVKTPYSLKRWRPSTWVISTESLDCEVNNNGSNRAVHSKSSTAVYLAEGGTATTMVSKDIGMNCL
Outline: (§2)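 Binding measured by isothermal titration calorimetry against the recombinant BMPR2 kinase domain. Thermodynamic binding parameters, including the dissociation constant, were derived from the titration data.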

[3] = target: Cyclin-dependent kinase 2 (Homo sapiens) (UniProt P24941); experiment: Binding affinity to recombinant CDK2 (unknown origin) assessed as change in melting temperature at 10 uM by DSF assay; outline: as §1
[4] = target: T2, Bone morphogenetic protein receptor type-2 (Homo sapiens); experiment: Binding affinity to BMPR2 (unknown origin) assessed as change in entropy by ITC assay; outline: as §2
[5] = target: MAP/microtubule affinity-regulating kinase 3 (Homo sapiens) (UniProt P27448); experiment: Inhibition of recombinant MARK3 (unknown origin) at 10 uM by DSF assay relative to staurosporine; outline: as §1
Sequence of MAP/microtubule affinity-regulating kinase 3 (Homo sapiens) (P27448 whole entry, looked up): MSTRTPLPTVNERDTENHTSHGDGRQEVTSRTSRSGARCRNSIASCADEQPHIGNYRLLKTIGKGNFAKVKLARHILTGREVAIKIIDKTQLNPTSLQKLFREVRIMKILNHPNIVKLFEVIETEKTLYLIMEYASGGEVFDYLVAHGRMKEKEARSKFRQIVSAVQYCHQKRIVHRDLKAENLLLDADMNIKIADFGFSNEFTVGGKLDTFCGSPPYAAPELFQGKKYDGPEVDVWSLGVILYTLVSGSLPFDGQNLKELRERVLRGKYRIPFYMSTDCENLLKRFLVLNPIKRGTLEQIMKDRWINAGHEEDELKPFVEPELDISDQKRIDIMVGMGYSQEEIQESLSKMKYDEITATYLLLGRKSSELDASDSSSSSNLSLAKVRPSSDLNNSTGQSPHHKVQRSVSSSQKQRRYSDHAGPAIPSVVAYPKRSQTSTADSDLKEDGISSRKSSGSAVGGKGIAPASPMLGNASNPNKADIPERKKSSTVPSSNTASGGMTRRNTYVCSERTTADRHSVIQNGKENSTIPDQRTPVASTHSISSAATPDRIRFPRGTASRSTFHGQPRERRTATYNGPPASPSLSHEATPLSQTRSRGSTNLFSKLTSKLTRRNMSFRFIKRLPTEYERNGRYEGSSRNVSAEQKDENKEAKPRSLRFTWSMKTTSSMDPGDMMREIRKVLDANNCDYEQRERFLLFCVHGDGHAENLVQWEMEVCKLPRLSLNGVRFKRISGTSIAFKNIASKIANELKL

[6] = target: BMP-2-inducible protein kinase (Homo sapiens) (UniProt Q9NSY1); experiment: Inhibition of recombinant BMP2K (unknown origin) at 10 uM by DSF assay relative to staurosporine; outline: as §1
Sequence of BMP-2-inducible protein kinase (Homo sapiens) (Q9NSY1 whole entry, looked up): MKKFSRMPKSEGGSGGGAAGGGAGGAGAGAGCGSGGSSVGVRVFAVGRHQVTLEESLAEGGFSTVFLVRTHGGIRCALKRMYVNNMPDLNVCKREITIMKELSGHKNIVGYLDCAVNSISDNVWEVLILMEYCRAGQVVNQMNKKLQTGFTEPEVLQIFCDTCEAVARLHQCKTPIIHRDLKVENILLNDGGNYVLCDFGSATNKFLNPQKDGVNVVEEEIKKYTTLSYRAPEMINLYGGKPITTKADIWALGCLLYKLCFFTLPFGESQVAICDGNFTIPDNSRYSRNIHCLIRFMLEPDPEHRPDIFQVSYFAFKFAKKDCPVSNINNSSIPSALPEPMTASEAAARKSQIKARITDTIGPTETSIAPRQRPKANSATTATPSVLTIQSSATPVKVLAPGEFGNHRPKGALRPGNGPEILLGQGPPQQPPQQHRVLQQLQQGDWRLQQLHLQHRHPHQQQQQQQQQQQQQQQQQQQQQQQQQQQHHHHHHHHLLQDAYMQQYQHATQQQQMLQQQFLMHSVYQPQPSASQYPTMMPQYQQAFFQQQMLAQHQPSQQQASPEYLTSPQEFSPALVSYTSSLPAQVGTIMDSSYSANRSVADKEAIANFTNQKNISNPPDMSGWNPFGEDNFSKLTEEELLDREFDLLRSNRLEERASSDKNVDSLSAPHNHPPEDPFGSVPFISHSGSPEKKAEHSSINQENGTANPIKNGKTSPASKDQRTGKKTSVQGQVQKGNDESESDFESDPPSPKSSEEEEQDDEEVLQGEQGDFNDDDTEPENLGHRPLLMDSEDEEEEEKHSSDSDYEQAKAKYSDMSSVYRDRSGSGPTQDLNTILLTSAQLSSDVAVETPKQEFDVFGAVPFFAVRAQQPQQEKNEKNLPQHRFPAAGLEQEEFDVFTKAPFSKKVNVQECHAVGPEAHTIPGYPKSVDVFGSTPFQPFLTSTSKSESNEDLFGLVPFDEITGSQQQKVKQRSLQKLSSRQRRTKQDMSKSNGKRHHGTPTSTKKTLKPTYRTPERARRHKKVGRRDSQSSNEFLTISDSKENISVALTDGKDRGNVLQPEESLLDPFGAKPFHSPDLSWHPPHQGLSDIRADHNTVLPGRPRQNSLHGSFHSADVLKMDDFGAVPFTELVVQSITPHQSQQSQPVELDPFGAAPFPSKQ

[7] = target: Glycogen synthase kinase-3 beta (Homo sapiens, UniProt P49841); experiment: Inhibition of recombinant GSK3B (unknown origin) at 10 uM by DSF assay relative to staurosporine; outline: as §1
Sequence of Glycogen synthase kinase-3 beta (P49841 whole entry, looked up): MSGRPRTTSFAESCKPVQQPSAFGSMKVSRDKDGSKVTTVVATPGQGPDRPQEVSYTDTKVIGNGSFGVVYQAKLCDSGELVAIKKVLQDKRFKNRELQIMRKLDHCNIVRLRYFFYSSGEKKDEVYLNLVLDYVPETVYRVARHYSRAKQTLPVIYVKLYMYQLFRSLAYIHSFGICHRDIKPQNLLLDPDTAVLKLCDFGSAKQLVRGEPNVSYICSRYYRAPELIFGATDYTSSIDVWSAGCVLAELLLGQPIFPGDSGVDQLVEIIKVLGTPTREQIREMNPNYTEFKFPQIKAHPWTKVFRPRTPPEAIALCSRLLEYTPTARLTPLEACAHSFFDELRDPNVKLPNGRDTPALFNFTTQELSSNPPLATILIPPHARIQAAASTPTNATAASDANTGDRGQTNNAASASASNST

[8] = target: T3, MAP/microtubule affinity-regulating kinase 4 (Homo sapiens) (UniProt Q96L34); experiment: Inhibition of recombinant MARK4 (unknown origin) at 10 uM by DSF assay relative to staurosporine; outline: as §1
T3 sequence (whole entry): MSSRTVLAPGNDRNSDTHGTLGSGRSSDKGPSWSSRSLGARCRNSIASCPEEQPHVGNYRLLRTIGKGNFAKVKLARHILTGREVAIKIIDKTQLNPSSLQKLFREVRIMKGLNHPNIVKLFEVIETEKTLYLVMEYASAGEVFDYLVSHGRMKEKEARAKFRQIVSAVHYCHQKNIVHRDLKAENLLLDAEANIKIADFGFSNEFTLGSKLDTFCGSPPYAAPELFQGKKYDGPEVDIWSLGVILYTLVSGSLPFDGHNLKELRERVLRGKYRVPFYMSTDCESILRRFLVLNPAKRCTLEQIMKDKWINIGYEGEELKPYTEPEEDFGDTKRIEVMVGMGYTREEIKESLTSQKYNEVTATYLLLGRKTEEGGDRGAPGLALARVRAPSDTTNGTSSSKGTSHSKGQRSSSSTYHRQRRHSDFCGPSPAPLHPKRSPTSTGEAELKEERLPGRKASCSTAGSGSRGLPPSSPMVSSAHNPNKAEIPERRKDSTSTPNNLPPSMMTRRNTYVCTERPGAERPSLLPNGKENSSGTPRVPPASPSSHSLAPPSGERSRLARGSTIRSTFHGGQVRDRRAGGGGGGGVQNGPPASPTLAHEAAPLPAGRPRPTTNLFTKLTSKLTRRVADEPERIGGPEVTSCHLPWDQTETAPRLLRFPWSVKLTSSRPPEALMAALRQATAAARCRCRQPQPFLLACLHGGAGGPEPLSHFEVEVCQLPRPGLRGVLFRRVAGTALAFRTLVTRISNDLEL

[9] = target: BMP-2-inducible protein kinase (Homo sapiens) (UniProt Q9NSY1); experiment: Binding affinity to recombinant BMP2K (unknown origin) assessed as change in melting temperature at 10 uM by DSF assay; outline: as §1
[10] = target: Mitogen-activated protein kinase 8 (Homo sapiens) (UniProt P45983); experiment: Inhibition of JNK1 (unknown origin) assessed as residual activity at 1 uM by Kinomescan assay relative to staurosporine
Sequence of Mitogen-activated protein kinase 8 (Homo sapiens) (P45983 whole entry): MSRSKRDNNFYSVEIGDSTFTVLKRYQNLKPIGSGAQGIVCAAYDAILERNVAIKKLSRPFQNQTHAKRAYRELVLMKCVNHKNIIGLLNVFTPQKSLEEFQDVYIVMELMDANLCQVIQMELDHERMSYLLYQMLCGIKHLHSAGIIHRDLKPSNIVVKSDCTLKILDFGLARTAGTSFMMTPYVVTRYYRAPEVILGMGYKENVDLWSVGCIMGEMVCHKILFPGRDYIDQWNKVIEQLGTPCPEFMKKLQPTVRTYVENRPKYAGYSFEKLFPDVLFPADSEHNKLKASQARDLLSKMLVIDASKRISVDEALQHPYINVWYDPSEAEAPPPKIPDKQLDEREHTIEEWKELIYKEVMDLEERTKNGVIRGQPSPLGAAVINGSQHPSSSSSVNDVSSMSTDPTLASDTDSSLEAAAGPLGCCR

`O=C1NCCc2ccc(cc2)Nc2nccc(n2)Nc2cc1[nH]n2` was tested. Which inhibition [1] did it give?
Its inhibition is 22%.

What about the deltaH [2] of the same compound?
Its deltaH is -8.41 kcal/mol.

What about the ΔTm [3] of the same compound?
The ΔTm was 3.3 °C.

What about the deltaS [4] of the same compound?
Its deltaS is 3.7 cal/mol.K.

And the inhibition [5]?
Its inhibition is 22%.

What about the inhibition [6] of the same compound?
Its inhibition is 30%.

And the inhibition [7]?
Its inhibition is 71%.

What about the inhibition [8] of the same compound?
The inhibition was 23%.

What about the ΔTm [9] of the same compound?
The ΔTm was 5.8 °C and 5.3 °C.

And the Activity [10]?
Its Activity is 27%.
